In ChEMBL document CHEMBL2203264, “Optimization of imidazo[4,5-b]pyridine-based kinase inhibitors: identification of a dual FLT3/Aurora kinase inhibitor as an orally bioavailable preclinical development candidate for the treatment of acute myeloid leukemia” (J Med Chem, 2012):

What was measured:
[1] = system: Plasma; test: Plasma protein binding in mouse; format: ADME, cell-free
[2] = Oral bioavailability in Sprague-Dawley rat at 5 mg/kg; format: ADME, organism-based; settings: in vivo
Procedure, shortened: (§1)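 Female Sprague-Dawley rats, 5 mg/kg. Oral vehicle 10% DMSO, 5% Tween 80, 20% PEG400 in water; iv vehicle 10% DMSO, 5% Tween 20, 85% saline, 0.3% 1 M HCl. Serial tail-vein plasma at 15, 30 min and 2, 4, 6, 24 h. Methanol precipitation with olomoucine internal standard, then LC-MS (C18 BEH, positive ESI MRM).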

[3] = target: Proto-oncogene tyrosine-protein kinase receptor Ret (Homo sapiens) (UniProt P07949); test: Inhibition of RET at 1 uM
Proto-oncogene tyrosine-protein kinase receptor Ret (Homo sapiens), sequence (P07949 whole entry): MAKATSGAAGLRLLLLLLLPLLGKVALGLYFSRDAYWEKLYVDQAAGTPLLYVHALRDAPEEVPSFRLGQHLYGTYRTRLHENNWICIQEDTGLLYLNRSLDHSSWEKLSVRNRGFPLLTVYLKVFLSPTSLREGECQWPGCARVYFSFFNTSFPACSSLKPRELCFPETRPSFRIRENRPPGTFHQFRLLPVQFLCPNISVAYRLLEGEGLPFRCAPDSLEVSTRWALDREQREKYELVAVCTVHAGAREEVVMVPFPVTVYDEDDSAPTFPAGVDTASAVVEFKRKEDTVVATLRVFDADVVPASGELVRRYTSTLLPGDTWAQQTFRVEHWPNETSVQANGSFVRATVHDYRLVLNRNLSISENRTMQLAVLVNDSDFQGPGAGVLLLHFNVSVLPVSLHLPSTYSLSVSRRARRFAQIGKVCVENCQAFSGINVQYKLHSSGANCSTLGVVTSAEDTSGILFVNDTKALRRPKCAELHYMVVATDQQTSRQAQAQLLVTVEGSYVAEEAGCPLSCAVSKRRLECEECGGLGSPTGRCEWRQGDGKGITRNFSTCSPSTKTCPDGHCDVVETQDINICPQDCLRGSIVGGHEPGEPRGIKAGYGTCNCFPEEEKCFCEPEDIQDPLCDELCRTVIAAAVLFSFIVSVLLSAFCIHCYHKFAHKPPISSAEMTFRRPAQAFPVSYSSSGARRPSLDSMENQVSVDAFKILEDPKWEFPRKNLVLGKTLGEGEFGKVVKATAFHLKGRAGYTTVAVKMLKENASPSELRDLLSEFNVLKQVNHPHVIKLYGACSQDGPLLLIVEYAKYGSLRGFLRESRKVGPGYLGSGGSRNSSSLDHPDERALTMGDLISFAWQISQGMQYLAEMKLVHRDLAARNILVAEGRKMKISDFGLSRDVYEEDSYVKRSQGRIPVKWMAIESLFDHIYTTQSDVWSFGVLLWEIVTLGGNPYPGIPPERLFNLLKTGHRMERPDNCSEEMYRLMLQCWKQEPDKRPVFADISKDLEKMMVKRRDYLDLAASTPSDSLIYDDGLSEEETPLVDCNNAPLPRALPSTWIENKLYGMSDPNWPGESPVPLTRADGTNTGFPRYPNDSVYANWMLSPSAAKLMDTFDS
Procedure, shortened: (§2)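 KINOMEScan competition-binding panel of 442 kinases (386 nonmutant) tested at 1 μM. Binding is read as percent of control ligand competition; <10% of control counts as a hit for the S(10) score.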

[4] = system: Mus musculus; test: Volume of distribution in Balb/C mouse at 5 mg/kg, iv and 5 mg/kg, po; format: ADME, organism-based; settings: in vivo
Procedure, shortened: (§3)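 Female Balb/C mice given 5 mg/kg po or iv in 10% DMSO, 5% Tween 20 in saline. Killed at 5, 15, 30 min and 1, 2, 4, 6, 24 h; plasma from cardiac blood. Methanol protein precipitation with olomoucine internal standard, then LC-MS (reverse-phase C18, positive ESI MRM).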

[5] = Half life in Sprague-Dawley rat at 5 mg/kg, iv; format: ADME, organism-based; design: dose 5 mg/kg, route intravenous; settings: in vivo; procedure, shortened: as §1
[6] = target: Tyrosine-protein kinase JAK2 (Homo sapiens) (UniProt O60674); test: Inhibition of JAK2 at 1 uM; procedure, shortened: as §2
Tyrosine-protein kinase JAK2 (Homo sapiens), sequence (O60674 whole entry): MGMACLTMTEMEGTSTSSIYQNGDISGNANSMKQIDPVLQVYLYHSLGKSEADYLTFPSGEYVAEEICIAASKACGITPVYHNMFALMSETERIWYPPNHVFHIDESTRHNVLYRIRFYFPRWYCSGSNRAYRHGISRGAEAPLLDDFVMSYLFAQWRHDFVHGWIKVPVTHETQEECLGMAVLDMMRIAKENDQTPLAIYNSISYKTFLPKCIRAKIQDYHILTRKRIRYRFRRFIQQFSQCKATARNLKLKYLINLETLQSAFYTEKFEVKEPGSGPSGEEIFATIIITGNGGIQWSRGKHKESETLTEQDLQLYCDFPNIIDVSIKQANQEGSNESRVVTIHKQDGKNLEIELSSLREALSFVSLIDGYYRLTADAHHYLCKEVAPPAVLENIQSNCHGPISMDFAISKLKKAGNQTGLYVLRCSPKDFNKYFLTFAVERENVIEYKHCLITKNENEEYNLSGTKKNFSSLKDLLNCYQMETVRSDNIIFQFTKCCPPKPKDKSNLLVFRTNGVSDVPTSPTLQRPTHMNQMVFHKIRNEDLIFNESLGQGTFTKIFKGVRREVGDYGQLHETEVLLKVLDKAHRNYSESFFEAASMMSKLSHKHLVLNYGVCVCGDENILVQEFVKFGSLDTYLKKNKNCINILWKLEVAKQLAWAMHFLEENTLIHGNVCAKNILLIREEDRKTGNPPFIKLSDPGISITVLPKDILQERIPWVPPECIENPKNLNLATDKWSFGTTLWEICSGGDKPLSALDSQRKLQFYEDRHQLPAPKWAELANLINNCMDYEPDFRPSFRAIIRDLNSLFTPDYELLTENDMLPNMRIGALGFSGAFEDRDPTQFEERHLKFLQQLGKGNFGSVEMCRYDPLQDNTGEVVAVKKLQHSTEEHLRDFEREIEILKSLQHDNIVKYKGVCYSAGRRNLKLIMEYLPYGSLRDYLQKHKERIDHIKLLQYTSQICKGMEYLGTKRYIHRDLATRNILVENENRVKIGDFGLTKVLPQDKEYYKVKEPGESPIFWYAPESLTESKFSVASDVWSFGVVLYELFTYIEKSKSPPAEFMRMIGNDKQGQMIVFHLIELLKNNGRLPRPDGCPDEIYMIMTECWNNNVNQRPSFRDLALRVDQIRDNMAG

[7] = Half life in Balb/C mouse at 5 mg/kg, iv; format: ADME, organism-based; design: dose 5 mg/kg, route intravenous; settings: in vivo; procedure, shortened: as §3
[8] = AUC (infinity) in Balb/C mouse at 5 mg/kg, iv; format: ADME, organism-based; design: time infinity, dose 5 mg/kg, route intravenous; settings: plasma
Procedure, shortened: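 Female Balb/C mice dosed iv at 5 mg/kg in 10% DMSO, 5% Tween 20 in saline. Mice killed at 5, 15, 30 min and 1, 2, 4, 6, 24 h. Plasma from cardiac blood was methanol-precipitated with olomoucine internal standard, then analysed by LC–MS (positive ESI MRM).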

[9] = system: Mus musculus; test: Toxicity in CrTacNCr-Fox1(nu) athymic mouse assessed as adverse condition at 50 to 100 mg/kg, po administered 10 days post implantation daily for 7 days; format: organism-based; design: dose 50-100 mg/kg, route oral; settings: in vivo
[10] = system: Mus musculus; test: Toxicity in CrTacNCr-Fox1(nu) athymic mouse assessed as body weight loss at 50 to 100 mg/kg, po administered 10 days post implantation daily for 7 days; format: organism-based; design: dose 50-100 mg/kg, route oral; settings: in vivo
[11] = target: Platelet-derived growth factor receptor beta (Homo sapiens) (UniProt P09619); test: Inhibition of PDGFRB at 1 uM; procedure, shortened: as §2
Platelet-derived growth factor receptor beta (Homo sapiens), sequence (P09619 whole entry): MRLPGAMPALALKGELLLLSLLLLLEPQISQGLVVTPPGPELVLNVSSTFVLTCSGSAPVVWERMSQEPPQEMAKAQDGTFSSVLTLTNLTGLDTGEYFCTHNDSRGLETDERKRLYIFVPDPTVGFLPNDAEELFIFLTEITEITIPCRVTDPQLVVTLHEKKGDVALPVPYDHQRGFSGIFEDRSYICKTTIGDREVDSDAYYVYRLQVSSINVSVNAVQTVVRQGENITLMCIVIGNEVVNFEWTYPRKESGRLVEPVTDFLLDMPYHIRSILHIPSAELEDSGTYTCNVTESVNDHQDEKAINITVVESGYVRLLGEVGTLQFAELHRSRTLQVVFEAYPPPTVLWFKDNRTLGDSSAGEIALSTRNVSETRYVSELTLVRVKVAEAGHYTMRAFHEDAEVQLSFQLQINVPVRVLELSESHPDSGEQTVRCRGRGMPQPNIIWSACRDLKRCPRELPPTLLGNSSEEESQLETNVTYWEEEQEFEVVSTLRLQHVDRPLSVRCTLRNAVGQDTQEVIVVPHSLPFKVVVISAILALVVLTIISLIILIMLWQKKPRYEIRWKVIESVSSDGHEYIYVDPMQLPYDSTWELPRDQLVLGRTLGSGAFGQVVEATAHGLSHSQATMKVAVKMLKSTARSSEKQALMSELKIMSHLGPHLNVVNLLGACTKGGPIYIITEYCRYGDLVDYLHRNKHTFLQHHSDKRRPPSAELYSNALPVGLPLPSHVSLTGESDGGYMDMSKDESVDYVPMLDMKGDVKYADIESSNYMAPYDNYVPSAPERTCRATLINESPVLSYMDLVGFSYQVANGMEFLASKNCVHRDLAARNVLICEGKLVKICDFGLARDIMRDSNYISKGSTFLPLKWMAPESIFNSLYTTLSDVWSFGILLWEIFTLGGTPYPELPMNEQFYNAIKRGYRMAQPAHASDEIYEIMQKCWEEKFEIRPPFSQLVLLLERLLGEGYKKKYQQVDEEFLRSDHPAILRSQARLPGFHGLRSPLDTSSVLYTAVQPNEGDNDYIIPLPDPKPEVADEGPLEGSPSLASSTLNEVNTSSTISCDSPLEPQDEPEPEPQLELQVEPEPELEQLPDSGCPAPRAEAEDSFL

[12] = system: MV4-11; test: Antitumor activity against human MV4-11 cells xenografted in CrTacNCr-Fox1(nu) athymic mouse assessed as tumor growth inhibition at 50 mg/kg, po bid administered 10 days post implantation daily for 7 days measured after 11 days; format: functional; design: scale not given: the % may be the effect or the level left
Procedure, shortened: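 Female adult CrTacNcr-Fox1(nu) athymic mice, s.c. 10^7 FLT3-ITD-positive MV4-11 cells; treatment began at 10 days (mean tumor volume at least 100 mm^3). Oral 50 or 100 mg/kg in 10% DMSO, 20% PEG 400, 5% Tween 80, 65% water, or vehicle alone; n = 5 per group. Dosed twice daily for 7 days, then once daily for 4 days; study ended day 60.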

[13] = AUC (infinity) in Sprague-Dawley rat at 5 mg/kg, iv; format: ADME, organism-based; design: time infinity, dose 5 mg/kg, route intravenous; settings: plasma
Procedure, shortened: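 Female Sprague–Dawley rats dosed iv at 5 mg/kg in 10% DMSO, 5% Tween 20, 85% saline, 0.3% 1 M HCl. Serial tail-vein bleeds at 15, 30 min and 2, 4, 6, 24 h. Plasma was methanol-precipitated with olomoucine internal standard, then analysed by LC–MS (positive ESI MRM).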

[14] = target: T1, Cytochrome P450 1A2 (Homo sapiens, UniProt P05177); test: Inhibition of human liver microsome CYP1A2 by LC-MS-MS analysis
T1 sequence (P05177 whole entry): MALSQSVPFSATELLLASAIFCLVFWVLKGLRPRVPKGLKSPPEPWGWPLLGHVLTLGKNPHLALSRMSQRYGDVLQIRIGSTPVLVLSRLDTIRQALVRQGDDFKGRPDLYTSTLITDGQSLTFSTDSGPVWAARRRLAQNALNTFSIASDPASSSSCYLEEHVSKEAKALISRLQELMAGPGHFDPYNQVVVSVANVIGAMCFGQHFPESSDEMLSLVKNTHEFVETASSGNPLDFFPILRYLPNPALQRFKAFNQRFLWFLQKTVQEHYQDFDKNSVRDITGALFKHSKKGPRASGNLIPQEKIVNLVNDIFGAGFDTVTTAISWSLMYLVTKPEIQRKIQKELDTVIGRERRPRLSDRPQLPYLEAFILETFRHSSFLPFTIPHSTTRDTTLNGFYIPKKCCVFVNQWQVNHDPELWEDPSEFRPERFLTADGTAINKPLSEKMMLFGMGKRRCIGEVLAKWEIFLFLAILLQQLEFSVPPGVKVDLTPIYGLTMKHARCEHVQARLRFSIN

[15] = target: Voltage-gated inwardly rectifying potassium channel KCNH2 (Homo sapiens, UniProt Q12809); test: Inhibition of human ERG by whole-cell voltage clamping
Voltage-gated inwardly rectifying potassium channel KCNH2, sequence (Q12809 whole entry): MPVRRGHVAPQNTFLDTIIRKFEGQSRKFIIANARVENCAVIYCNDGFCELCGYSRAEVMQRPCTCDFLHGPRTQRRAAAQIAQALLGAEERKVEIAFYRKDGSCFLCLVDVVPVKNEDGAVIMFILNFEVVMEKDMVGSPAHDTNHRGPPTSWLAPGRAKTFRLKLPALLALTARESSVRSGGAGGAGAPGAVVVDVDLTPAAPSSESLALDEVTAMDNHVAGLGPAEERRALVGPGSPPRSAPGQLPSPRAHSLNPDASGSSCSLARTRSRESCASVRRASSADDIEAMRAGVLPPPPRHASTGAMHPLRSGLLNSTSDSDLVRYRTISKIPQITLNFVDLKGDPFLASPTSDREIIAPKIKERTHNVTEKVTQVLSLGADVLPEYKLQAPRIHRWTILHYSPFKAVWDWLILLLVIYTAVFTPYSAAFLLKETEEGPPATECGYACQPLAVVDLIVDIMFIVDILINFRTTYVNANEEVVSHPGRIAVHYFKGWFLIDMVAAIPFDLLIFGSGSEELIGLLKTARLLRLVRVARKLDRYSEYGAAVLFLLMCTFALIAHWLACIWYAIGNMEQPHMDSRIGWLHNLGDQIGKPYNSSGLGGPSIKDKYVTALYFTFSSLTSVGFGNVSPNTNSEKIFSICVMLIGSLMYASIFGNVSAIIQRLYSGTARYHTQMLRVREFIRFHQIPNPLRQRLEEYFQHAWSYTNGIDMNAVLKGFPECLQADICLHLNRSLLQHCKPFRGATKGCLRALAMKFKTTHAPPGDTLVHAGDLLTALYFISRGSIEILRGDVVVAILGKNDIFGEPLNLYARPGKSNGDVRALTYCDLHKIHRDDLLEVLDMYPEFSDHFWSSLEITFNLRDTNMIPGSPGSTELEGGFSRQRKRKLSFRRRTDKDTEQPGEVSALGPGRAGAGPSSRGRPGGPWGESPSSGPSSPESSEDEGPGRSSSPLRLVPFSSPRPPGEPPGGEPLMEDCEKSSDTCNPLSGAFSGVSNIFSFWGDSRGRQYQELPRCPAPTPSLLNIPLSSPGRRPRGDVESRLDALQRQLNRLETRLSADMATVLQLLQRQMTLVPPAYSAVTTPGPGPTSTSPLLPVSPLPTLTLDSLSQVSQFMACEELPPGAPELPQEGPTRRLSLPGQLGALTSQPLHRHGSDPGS
Procedure, shortened: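 hERG tail current measured by whole-cell voltage clamp (Cyprotex) to obtain an IC50. Single-point screens were a separate high-throughput cell-based electrophysiology assay at 10 μM, with 0.3% DMSO vehicle and 1 μM cisapride as controls.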

Cc1nn(C)cc1-c1nc2c(N3CCN(Cc4ccc(Cl)cc4)CC3)c(Cl)cnc2[nH]1 [MOBINITINIB]
PPB [1]: 97.3% | bioavailability [2]: 79% | inhibition [3]: 1.8% | Vd [4]: 3.3 L/kg | half-life [5]: 277 min | inhibition [6]: 1.3% | half-life [7]: 50.4 min | AUC(0-inf) [8]: 3.75 µM·h | Activity [9]: Non-toxic | Activity [10]: Non-toxic | inhibition [11]: 4% | Activity [12]: 42% | AUC(0-inf) [13]: 39.9 µM·h | IC50 [14]: > 10 µM | IC50 [15]: > 25 µM
